TCR CD3 inh = human TCR-CD3 binding inhibition; TAMRA-labeled TCR probe fluorescence, biochemical; inhibition, % at 9.4 µM; 360,000 compounds, 0.37% hits; AID 651800; in the data active means inhibition above about 19%;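 further: recombinant mutant TCR 2C K166C tagged with TAMRA read by polarization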
HTRA1 inh = inhibitors of human serine peptidase HTRA1; Q92743; recombinant HTRA1, FP-rhodamine activity-based probe, fluorescence polarization; inhibition, % at 5.96 µM; 340,000 compounds, 0.5% hits; in the data active means inhibition above about 36%
Target sequence (Q92743 whole entry, looked up): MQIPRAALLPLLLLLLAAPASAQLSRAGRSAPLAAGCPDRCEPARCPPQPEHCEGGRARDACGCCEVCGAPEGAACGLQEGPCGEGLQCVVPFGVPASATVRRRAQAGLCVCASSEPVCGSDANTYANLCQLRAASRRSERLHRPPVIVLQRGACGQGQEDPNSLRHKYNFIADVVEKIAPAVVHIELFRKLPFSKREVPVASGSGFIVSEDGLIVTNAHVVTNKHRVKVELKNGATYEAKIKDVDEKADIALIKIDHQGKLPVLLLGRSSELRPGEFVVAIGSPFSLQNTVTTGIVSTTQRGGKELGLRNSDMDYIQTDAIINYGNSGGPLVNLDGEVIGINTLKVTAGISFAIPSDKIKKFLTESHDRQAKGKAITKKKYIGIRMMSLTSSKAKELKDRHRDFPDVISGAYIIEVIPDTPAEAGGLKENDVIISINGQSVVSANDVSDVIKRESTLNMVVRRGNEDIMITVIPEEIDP
ABHD4 inh = inhibits mouse alpha/beta hydrolase domain 4 | Q8VD66 | purified mABHD4, FP-Rh probe fluorescence polarization | inhibition, % at 8.92 µM | 370,000 compounds, 0.54% hits;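 active means inhibition exceeding the mean over every tested compound plus 3 SD, cut at about 30% in these data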
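assay system = mABHD4 protein | compound dosing = single nominal dose of 8.92 µM, 0.89% DMSO final | read-out basis = percent inhibition of probe binding, normalized to plate controls | schedule = Enzyme–compound pre-incubation 45 min, then probe 60 min, both 25 °C | detection = fluorescence polarization, excitation 525 nm, emission 598 nm, BODIPY TMR filters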
Tn7 DDE FP = disrupts Tn7 cyclic peptide binding to fibrin D-Dimer-E complex; P02675; FP displacement of FITC-Tn7 peptide from fibrin DD(E); 0% = median of compound wells per plate; inhibition, % at 8.3 µM; 370,000 compounds, 0.13% hits; AID 720508;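 active means inhibition above the mean of compounds falling within the control limits plus 3 SD of them, cut at about 14% in these data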
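Test system: human clot-derived fibrin DD(E) complex / Quantity: 2 µM final DD(E) protein / Incubation: 10 min plus 3 h, room temperature / Measured by: fluorescence polarization / Benchmarks: high control of 10 µM Aha-Tn7 peptide / Replicates: singlicate testing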
SIAE inh = human SIAE inhibition, primary screen | 370,000 compounds, 0.69% hits | SIAE FP-Rh probe binding, fluorescence polarization | Q9HAT2 | inhibition, % at 9.66 µM | AID 1053197;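 active means inhibition above a cutoff: mean of compounds within the control limits plus 3 SD of those, cut at about 17% in these data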
DDE Tn6 FP inh = DD(E)-Tn6 binding inhibition, primary FP screen; 370,000 compounds, 0.21% hits; inhibition, % at 8.3 µM; Fibrin DD(E) TRITC-Tn6 fluorescence polarization displacement;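 active means inhibition above a per-campaign cutoff: mean of compounds within control limits plus 3 SD, cut at about 15% in these data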
Tn7 DDE conf = DD(E)-Tn7 binding inhibition, FP confirmation | inhibition, % at 8.3 µM | FP displacement of TRITC-Tn7 peptide from DD(E); 0% set at plate's compound-well median | shares compounds with Tn7 DDE FP | 460 compounds, 5% hits;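 active means inhibition above the campaign cutoff, the mean of compounds within control limits plus 3 SD, cut at about 14% in these data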;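 further: displacers lower polarization since freed probe rises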
DDE Tn7 FP ctr = counter-screen for inhibitors of Tn7 peptide binding to fibrin DD(E); inhibition, % at 8.3 µM; 460 compounds, 3% hits; shares compounds with Tn7 DDE FP; TRITC-Tn7 probe displacement, fluorescence polarization; AID 720633;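 active means inhibition above the cutoff, the mean of compounds lying between the control bounds plus 3 SD of those compounds, cut at about 17% in these data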
Each line names hits and unclear results; the compound was inactive in the other large screens (follow-up assays come after a bar, where shown). A selection: hits, their analogues and other compounds. The true share with any hit is near 1.8%.

COC(=O)N1C[C@H](OC)[C@H]2C[C@@H]1c1ccccc1O2	none (no result: HTRA1 inh)
CC1CCC2(CC1)CCN(CCCOC(=O)Nc1cccc(F)c1)C2=O (stereo not drawn)	none (no result: TCR CD3 inh, HTRA1 inh)
COc1cc2ncnc(NCc3ccc(C)cc3)c2cc1OC	Tn7 DDE FP 13.9 | Tn7 DDE conf inactive | DDE Tn7 FP ctr inactive
CC(C)CCOc1ccc(C(=O)NCC(c2cccs2)N2CCOCC2)cc1 (stereo not drawn)	Tn7 DDE FP 15.0 | Tn7 DDE conf inactive | DDE Tn7 FP ctr inactive
Cc1ccc(-c2c(C#N)c(N)n(-c3ccc(Cl)cc3)c(=O)c2C#N)cc1	Tn7 DDE FP 13.8 (no result: HTRA1 inh) | Tn7 DDE conf inactive | DDE Tn7 FP ctr inactive
O=C(N/C(C(=O)N1CCOCC1)=C(\Sc1ncccn1)c1ccccc1)c1ccccc1	Tn7 DDE FP 14.8 | Tn7 DDE conf inactive | DDE Tn7 FP ctr inactive
CN(C)S(=O)(=O)N1CCC(Oc2ccc(C(=O)NCc3cnn(C)c3)cc2)CC1	Tn7 DDE FP 14.1 | Tn7 DDE conf inactive | DDE Tn7 FP ctr inactive
CCCOc1ccc(/C=N/Nc2ccccc2[N+](=O)[O-])c(O)c1	none
CC(=O)NNC(=S)NC(=O)c1ccccc1	none
CN(C)C(CNC(=O)c1cc(S(=O)(=O)N(C)c2ccc(F)cc2)ccc1Cl)c1cccs1 (stereo not drawn)	Tn7 DDE FP 14.6 | Tn7 DDE conf inactive | DDE Tn7 FP ctr inactive
COc1ccc(S(=O)(=O)N2CCOCC2)cc1NC(=O)c1ccc(OC(F)F)cc1	Tn7 DDE FP 15.1 | Tn7 DDE conf inactive | DDE Tn7 FP ctr inactive
C=C[C@@H]1c2cc(C)ccc2N(S(=O)(=O)c2ccc(C)cc2)[C@H](c2ccccc2)C1(C#N)C#N	Tn7 DDE FP 14.0 | Tn7 DDE conf inactive | DDE Tn7 FP ctr inactive
COc1ccc(C(C)=NNc2ccc([N+](=O)[O-])cc2S(=O)(=O)Nc2ccccc2C(=O)O)c(OC)c1	none
COc1ccccc1-c1ccc2c(c1)C(C)(Cc1cccc(C#N)c1)C(=O)N2 (stereo not drawn)	Tn7 DDE FP 15.9 (no result: HTRA1 inh) | Tn7 DDE conf inactive | DDE Tn7 FP ctr inactive
CCOC(=O)C(Cc1ccccc1)CP(=O)(OC)[C@@H](C)NC(=O)OCc1ccccc1 (stereo partly drawn)	none (no result: TCR CD3 inh, HTRA1 inh)
COC(=O)c1cc2c(c3c4cc(F)ccc4n(S(=O)(=O)c4ccccc4)c13)C(=O)N(Cc1ccccc1)C2	none (no result: HTRA1 inh)
O=C(c1ccc(Cn2c(=O)[nH]c3ccccc3c2=O)cc1)N1CCN(c2ccccn2)CC1	none
COc1ccccc1C(=O)NCC(=O)OCC(=O)Nc1ccc2[nH]c(=O)[nH]c2c1	Tn7 DDE FP 15.4 | Tn7 DDE conf inactive | DDE Tn7 FP ctr inactive
COc1cccc(/C=C2\CC3(OC(=O)c4ccccc4)CCCN2C3)c1 (stereo not drawn)	none (no result: TCR CD3 inh, HTRA1 inh)
CCOC(=O)c1sc2nc3n(c(=O)c2c1C)CCC3	Tn7 DDE FP 15.0 | Tn7 DDE conf inactive | DDE Tn7 FP ctr inactive
C[C@H]1CN[C@@H](CCO)/C1=C\c1ccccc1	Tn7 DDE FP 13.9 | Tn7 DDE conf inactive | DDE Tn7 FP ctr inactive
Cc1ccc(S(=O)(=O)Nc2c(C)n(C)n(-c3ccccc3)c2=O)cc1C(=O)OC(C)C(=O)c1ccccc1 (stereo not drawn)	none
COc1ccc(S(=O)(=O)N2CCOCC2)cc1NC(=O)CCOc1ccc(C(C)(C)C)cc1	Tn7 DDE FP 14.7 | Tn7 DDE conf inactive | DDE Tn7 FP ctr inactive
COc1ccc(-n2nnnc2CNC(=O)C2CC(=O)N(c3ccc(F)cc3)C2)cc1 (stereo not drawn)	Tn7 DDE FP 14.3 | Tn7 DDE conf inactive | DDE Tn7 FP ctr inactive
CC(C)C(=O)Nc1nnc(COc2ccc(Cl)cc2)s1	Tn7 DDE FP 14.5 | Tn7 DDE conf inactive | DDE Tn7 FP ctr inactive
COC(=O)c1ccc(C2NC(=O)CCC2[N+](=O)[O-])cc1 (stereo not drawn)	Tn7 DDE FP 14.1 | Tn7 DDE conf inactive | DDE Tn7 FP ctr inactive
COc1ccc(-c2nc3cc(C)ccn3c2NCc2ccc3c(c2)OCO3)cc1	none
